Assay results pooled from the literature.
Lines come from different studies, so protocols differ.
SRD5A1: 3-oxo-5-alpha-steroid 4-dehydrogenase 1 (SRD5A1, Homo sapiens, UniProt P18405)
HTR2A: 5-hydroxytryptamine receptor 2A (HTR2A, Homo sapiens, UniProt P28223)

| Structure (SMILES) | target | observed | action | technique | cells | tested at | inhibition |
| --- | --- | --- | --- | --- | --- | --- | --- |
| COc1cc(C=CC(=O)O)ccc1OC(C)=O | SRD5A1 | enzyme activity in cells | inhibitor | – | HaCaT | 50 µM | 18.6% |
| COc1cc2c3c(c1OC)-c1c(OC)ccc(-c4ccc(C#N)cc4)c1CC3N(C)CC2 (stereo not shown) | HTR2A | ligand displacement | – | radioligand | – | 10 µM | 34% |
| Cc1cc(O)c(-c2ccc([C@@H](C)CN(C)C)cc2)c2c1[nH]c(=O)c1sccc12 | Serine/threonine-protein kinase VRK2 (VRK2, Homo sapiens, UniProt Q86Y07) | enzyme activity | inhibitor | – | – | 0.1 µM | 3.23% |
| CCN1/C(=C/C(C)=O)Sc2ccc(F)cc21 | Cannabinoid receptor 1 (CNR1, Homo sapiens, UniProt P21554) | ligand displacement | – | radioligand | – | 10 µM | 0% |
| COC(=O)C=Cc1ccc(OC)c(OC)c1 | SRD5A1 | enzyme activity in cells | inhibitor | – | HaCaT | 50 µM | 26.1% |
| Cc1cc(F)cc2c(CCC(=O)N[C@@H]3C(=O)NC[C@H]3O)c(-c3ccc(F)cc3)[nH]c12 | Endothelin-1 receptor (EDNRA, Homo sapiens, UniProt P25101) | cell-free assay | – | – | – | 10 µM | -19% |
| NC/C(=C\F)COc1cccc(Cn2c(=S)[nH]c(=O)c3[nH]cnc32)c1 | Hepatic sodium/bile acid cotransporter (SLC10A1, Homo sapiens, UniProt Q14973) | transporter uptake | inhibitor | – | – | 30 µM | < 50% |
| CC(=O)Oc1ccc(C=CC(=O)O)cc1OC(C)=O | SRD5A1 | enzyme activity in cells | inhibitor | – | HaCaT | 50 µM | 12.2% |
| CC[N+]1(C)CCc2cc(OC)c(OC)c3c2C1Cc1cccc(OC)c1-3 (stereo not shown) | HTR2A | ligand displacement | – | radioligand | – | 10 µM | 3% |
| C#Cc1cc(-c2cc(Nc3nc(N[C@@H](C)c4ccc(F)cn4)ncc3Cl)n[nH]2)ccc1C=O | Cytoplasmic tyrosine-protein kinase BMX (BMX, Homo sapiens, UniProt P51813) | enzyme activity | inhibitor | – | – | 0.2 µM | 70.8% |
